Activation data for 61 compounds are collected here from PubChem BioAssay AID449763 (Sanford-Burnham Center for Chemical Genomics, 2010).

Hit rate of the full screen: of about 330,000 compounds, about 1,100 (0.33%) were called active. The entries come from a sample that favours actives as a whole. Values without a mark were called inactive.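 How the source made its calls: active means at 10 µM dose, activation of 40% or more, normalized to positive control; inactive means the rest.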

A short description of the assay: activators of apoptotic CHOP UPR arm, primary screen, cell-based, CHO-CHOP luciferase reporter, luminescence, uHTS (AID 449763).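 Further: 100% = tunicamycin at 10 µg/mL and 0% = DMSO alone.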 The conditions noted are these: at 10 µM, stronger effect = higher value, percent of tunicamycin response over DMSO baseline. The essentials:
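System: CHO CHOP reporter cells. Amount: 500 cells per well. Buffer or medium: F12 medium, 10% FBS. Compound dosing: one dose, 10 µM in 0.5% DMSO. Incubation: 6 h compound exposure at 37 °C after overnight seeding. Technique: Steady-Glo luciferase luminescence. Benchmarks: tunicamycin and DMSO controls.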
(In general: A reporter such as luciferase makes a cellular process visible.)
On to `Cc1ccc(C)c(S(=O)(=O)N2CCN(c3ncnc4sccc34)CC2)c1`, for which the activation was 5.68%.

On to `O=C(Nc1ccc(N2CCN(C(=O)c3ccccc3)CC2)c(Cl)c1)c1cccnc1`, for which the activation was 0.424%.

With `CCOc1cc(/C=N/NC(=O)c2ccc(CSc3nncn3C)cc2)ccc1OCC(=O)N1CCOCC1`, the activation is 0.857%.

Consider `COc1cc(CC(=O)Nc2nc(-c3ccc(F)c(F)c3)cs2)cc(OC)c1OC`, for which the activation is 6.97%.

As to `Cc1ccc(NC(=S)NCCc2ccc(Cl)cc2)c(C)c1`, the activation is 1.96%.

In the case of `CCOC(=O)c1c(NC(=O)CCl)sc(C(=O)N(CC)CC)c1C`, the activation is 48.1% (active).

Regarding `CCOC(=O)c1ccc(NC(=O)c2nc[nH]c2C(=O)N[C@@H](CCCCNC(=O)OC(C)(C)C)C(=O)OC(C)(C)C)cc1`, the activation is 2.33%.

`OCCNc1nc(Nc2ccc(Cl)c(Cl)c2)nc2ccccc12`: the activation was 51.9% (active).

As to `CCc1ccc(CNC(=O)C2CCCN(c3nc4ccccc4o3)C2)cc1` (stereo unspecified), the activation was -2.13%.

In the case of `COc1ccc(S(=O)(=O)N2CCOCC2)cc1NC(=O)CSc1ncnc2ccccc12`, the activation is -1.54%.

Consider `Cc1ccc(Oc2nc(-c3ccccn3)nc3ccccc23)cc1`, for which the activation was 48.5% (active).

As for `O=C(N/N=C/c1ccc(O)c(O)c1)C1c2ccccc2Oc2ccccc21`, the activation is 3.18%.

As for `CCn1c(/C=C/c2ccc([N+](=O)[O-])o2)nc2ccccc2c1=O`, the activation was 71.3% (active).

On to `O=C(CCC(=O)n1ncc2ccccc21)NCc1ccccc1Cl`, for which the activation is -0.158%.

As to `COc1ccc(N=C2SC(C(=O)Nc3ccc(F)cc3)CC(=O)N2C)cc1` (stereo unspecified), the activation was -0.141%.

Consider `CCOc1ccc(N2C(=O)CC(N(CCc3ccc(OC)c(OC)c3)C(=S)Nc3ccccc3)C2=O)cc1` (stereo unspecified), for which the activation was 1.65%.

As to `CCCN(CCC)C(=S)Nc1cc(C(=O)OC)ccc1C(=O)OC`, the activation was 2.25%.

With `Cc1ccc(C2NC(=S)NC3=C2N2CCC3CC2)cc1` (stereo unspecified), the activation was -2.03%.

For `C[C@H](C(=O)CC(=O)OC(C)(C)C)[C@H](O)c1ccc(C(F)(F)F)cc1`, the activation is 1.59%.

With `Cc1ccc(-c2ccc(/C=C(\C#N)C(N)=S)o2)c([N+](=O)[O-])c1`, the activation is 3.33%.

In the case of `CC(=O)Nc1ccc(NC(=O)COC(=O)c2ccccc2C(=O)c2ccccc2)cc1`, the activation was 1.65%.

For `CC1CCCC(C)N1C(=O)COC(=O)COc1ccccc1C#N` (stereo unspecified), the activation is -1.4%.

On to `C=C(C)CNC(=S)Nc1ccc(S(=O)(=O)Nc2cnc3ccccc3n2)cc1`, for which the activation was -2.1%.

On to `NS(=O)(=O)c1ccc(CCNS(=O)(=O)c2cccc3cccnc23)cc1`, for which the activation was 0.112%.

As for `Cc1ccc(OCc2nnc(SC3CCc4ccccc4C3=O)n2C)cc1` (stereo unspecified), the activation is 0.0439%.

Consider `O=C1Nc2ccc(Br)cc2/C1=N/N=C/C1=C(N2CCOCC2)C(=C\c2ccccc2)/CC1`, for which the activation was 46.3% (active).

For `O=C(c1cccs1)N1CCCC(c2nc(-c3ccc(F)cc3)no2)C1` (stereo unspecified), the activation is 1.93%.

As to `O=C(N/N=C/c1ccc(Cl)cc1)c1nc2ccc([N+](=O)[O-])cc2c(=O)[nH]1`, the activation was 0.124%.

With `COc1cccc(/C=N/NC(=O)CNC(=O)c2ccc(S(=O)(=O)N3CCOCC3)cc2)c1OC`, the activation is 3.45%.

`O=C(/C=C/c1cccs1)c1cc(Cl)ccc1OC(=O)N1CCOCC1`: the activation is 2.72%.

For the compound `CC(C)CNc1ncnc2c1cnn2Cc1ccc(Cl)cc1`, the activation is 2.5%.

Regarding `CCCCOc1ccc(C(=O)N/C(=C/C=C/c2ccccc2)C(=O)N2CCOCC2)cc1`, the activation was 5.27%.

As to `Oc1c(CN2CCN(c3ccc(F)cc3)CC2)cc(Cl)c2cccnc12`, the activation is 415% (active).

In the case of `Cc1ccccc1CN(c1ccc(C(=O)NCC2CCCO2)cc1)S(C)(=O)=O` (stereo unspecified), the activation is -1.43%.

With `COc1ccc(OC)c(-c2csc(NC(=O)C3=NNC(=O)CC3)n2)c1`, the activation is -1.74%.

`Cc1cccc(-n2ncc(Cl)c(Cl)c2=O)c1`: the activation is 49.1% (active).

As to `CN(C)Cc1c(C#N)c2ccccc2n1C`, the activation was -0.172%.

In the case of `COc1ccc(/C=N/Nc2cc(N3CCOCC3)nc(C)n2)c(OC)c1`, the activation was 8.25%.

As to `CC1CCCC(NC(=O)c2cccc(N3CCCC3=O)c2)C1C` (stereo unspecified), the activation was 3.2%.

As for `Cn1c(-c2ccc(C(F)(F)F)cc2)cc2onc(-c3ccccc3)c2c1=O`, the activation is 5.2%.

As to `CCCCCC(=O)NC(=S)NNC(=O)c1ccc([N+](=O)[O-])cc1`, the activation was -1.39%.

For the compound `Cc1nn(CC(=O)NCC2CCCO2)c(=O)c2cc3ccccc3n12` (stereo unspecified), the activation was -0.347%.

For `Nc1nc(CC(=O)CSc2ccc(Cl)cc2)nc(Nc2ccc(F)cc2)n1`, the activation was 42.4% (active).

As to `CC(C)(C)Nc1nc(-c2ccccn2)nc2ccccc12`, the activation was 61.4% (active).

`O=C1C=CC(=O)N1c1ccc(N2CCCCC2)cc1`: the activation is 44.6% (active).

In the case of `Cc1ccc2cc3cc(C(=O)N4CCCCCC4)oc3nc2c1`, the activation was 0.396%.

As for `CCN(CC(=O)Nc1cccc(S(=O)(=O)N2CCCCC2)c1)Cc1ccccc1`, the activation is -0.441%.

As to `O=C(O)c1cccc(NC(=O)c2cc(-c3cccc(Cl)c3)nc3ccccc23)c1`, the activation was 2.21%.

Turning to `O=C1Nc2cc(Cl)c(Cl)cc2N(O)N1c1ccccc1Cl`, the activation is 0.176%.

For the compound `CCCCCC(=O)Nc1ccc(C(=O)N/N=C/c2ccc([N+](=O)[O-])cc2)cc1`, the activation was 90.2% (active).

As for `O=C(CC(NCCN1CCOCC1)C(=O)O)Nc1cccc(Cl)c1` (stereo unspecified), the activation is -1.8%.

As to `COc1ccccc1P(=O)(c1ccccc1)c1ccccc1NC(C)=O` (stereo unspecified), the activation is -0.343%.

On to `COc1cccc(CNC(=O)c2cccnc2Sc2ccc(Cl)cc2)c1`, for which the activation was 0.384%.

In the case of `CCOc1ccccc1C1CC(c2cccc(NS(C)(=O)=O)c2)=NN1C(=O)c1ccccc1` (stereo unspecified), the activation is 1.22%.

With `COc1ccc(-c2cc(C(F)(F)F)nc(S(C)(=O)=O)n2)cc1OC`, the activation is 106% (active).

On to `CCc1ccccc1NC(=O)[C@@H]1CCC(=O)N1C1OC(=O)c2c1ccc(OC)c2OC` (stereo partly specified), for which the activation is -1.13%.

As to `Cc1onc(C(=O)NCc2ccc(F)cc2)c1[N+](=O)[O-]`, the activation is -0.611%.

Turning to `O=C(CN1CCN(S(=O)(=O)c2cccc(Cl)c2)CC1)N1CCCCC1`, the activation is -0.576%.

For `COc1ccc(OC)c(S(=O)(=O)n2c([N+](=O)[O-])cnc2C)c1`, the activation was -0.979%.

With `Cc1ccc(Cc2cnc(NC(=O)/C(C#N)=C/c3ccc(-c4cccc([N+](=O)[O-])c4)o3)s2)cc1`, the activation was 73.3% (active).

With `Cc1cccc(NC(=O)CN2CCN(C(=O)C3CCN(C(=O)/C=C/c4ccccc4)CC3)CC2)c1C`, the activation is 0.754%.
